Data on four compounds can be found in ChEMBL document CHEMBL1129979, “Conformationally constrained deltorphin analogs with 2-aminotetralin-2-carboxylic acid in position 3” (J Med Chem, 1997).

The structures appear in SMILES notation. Bounds are passed on as bounds.

The target of assay [1] is T1, Delta-type opioid receptor (Rattus norvegicus, UniProt P33533). The assay can be described thus: The binding affinity was measured using [3H]- TIPPsi against Opioid receptor delta 1.
In assay [2] the target is Kappa-type opioid receptor (Rattus norvegicus, UniProt P34975).
The target in assay [3] is T1, Delta-type opioid receptor. The assay can be described thus: The binding affinity was measured using [3H]naltrindole against Opioid receptor delta 1 of rat brain.
For assay [4], the species on record is Cavia porcellus. The assay can be described thus: The inhibitory concentration activity was measured on guinea pig ileum (GPI). It is filed as functional. The gist of the method:
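Guinea pig ileum myenteric plexus-longitudinal muscle strips are mounted between platinum axial wire electrodes in Krebs bicarbonate at 37 °C, gassed with 95% O2/5% CO2, under 1 g tension. Strips are stimulated transmurally at 0.1 Hz, 1 ms, 40 V (supramaximal) and equilibrated 60 min before peptides are added. Single-dose dose-response curves are fitted to the Hill equation by least squares on mean data. IC50 is the concentration giving 50% reduction of contractions.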

In assay [5] the target is T1, Delta-type opioid receptor. The assay can be described thus: The binding affinity was measured using [3H]-DIDII against Opioid receptor delta 1 of rat brain.
For assay [6], the species on record is Mus musculus. The assay can be described thus: The inhibitory concentration activity was measured on electrically induced contraction of the mouse vas deferens (MVD). It is filed as functional. The gist of the method:
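Mouse vas deferens is mounted between platinum axial wire electrodes in Mg-free Krebs bicarbonate at 34 °C, gassed with 95% O2/5% CO2, under 0.5 g tension. After 15 min equilibration, it is stimulated transmurally at 0.1 Hz, 2 ms, 40 V (supramaximal). Dose-response curves are built by the single-dose method. IC50 is the concentration giving 50% reduction of contractions, from a Hill-equation least-squares fit of mean data.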

The target of assay [7] is Mu-type opioid receptor (Rattus norvegicus, UniProt P33535). The assay can be described thus: The binding affinity was measured using [3H]- DAGO against Opioid receptor mu 1 of rat brain.
Mu-type opioid receptor, sequence (P33535 whole entry): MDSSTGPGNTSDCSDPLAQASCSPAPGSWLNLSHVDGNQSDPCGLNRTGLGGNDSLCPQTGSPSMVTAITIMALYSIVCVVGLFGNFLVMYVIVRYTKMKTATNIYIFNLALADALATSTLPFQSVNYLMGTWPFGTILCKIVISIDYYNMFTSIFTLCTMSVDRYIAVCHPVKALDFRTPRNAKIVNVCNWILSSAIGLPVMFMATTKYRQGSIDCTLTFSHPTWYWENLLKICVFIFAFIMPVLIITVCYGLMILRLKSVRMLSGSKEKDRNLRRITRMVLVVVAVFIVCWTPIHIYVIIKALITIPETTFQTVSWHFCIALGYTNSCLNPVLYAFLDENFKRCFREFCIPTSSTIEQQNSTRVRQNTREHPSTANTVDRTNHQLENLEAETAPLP

Kappa-type opioid receptor, sequence (P34975 whole entry): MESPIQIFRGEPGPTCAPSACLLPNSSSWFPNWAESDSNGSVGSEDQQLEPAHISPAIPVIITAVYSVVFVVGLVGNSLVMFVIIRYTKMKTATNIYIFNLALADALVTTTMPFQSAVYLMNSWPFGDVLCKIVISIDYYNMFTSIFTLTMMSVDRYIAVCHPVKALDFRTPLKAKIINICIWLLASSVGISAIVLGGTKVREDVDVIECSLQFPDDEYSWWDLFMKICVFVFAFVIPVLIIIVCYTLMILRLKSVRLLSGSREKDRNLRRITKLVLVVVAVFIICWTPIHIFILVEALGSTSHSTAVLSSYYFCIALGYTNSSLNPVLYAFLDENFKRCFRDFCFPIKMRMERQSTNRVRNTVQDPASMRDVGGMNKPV
T1 sequence (P33533 whole entry): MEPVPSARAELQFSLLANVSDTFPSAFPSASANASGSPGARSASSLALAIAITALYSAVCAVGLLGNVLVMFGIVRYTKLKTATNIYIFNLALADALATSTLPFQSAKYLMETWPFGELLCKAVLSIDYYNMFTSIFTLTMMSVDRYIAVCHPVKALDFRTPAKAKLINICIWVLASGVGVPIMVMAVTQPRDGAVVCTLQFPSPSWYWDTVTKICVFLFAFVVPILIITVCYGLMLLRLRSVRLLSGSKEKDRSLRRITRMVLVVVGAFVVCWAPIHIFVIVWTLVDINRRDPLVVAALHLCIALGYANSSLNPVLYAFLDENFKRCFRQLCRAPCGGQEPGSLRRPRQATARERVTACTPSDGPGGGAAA

As to `CC[C@H](C)[C@H](NC(=O)[C@H](CC(=O)O)NC(=O)[C@H](Cc1ccccc1)NC(=O)[C@@H](C)NC(=O)[C@@H](N)Cc1ccc(O)cc1)C(=O)N[C@H](C(=O)NCC(N)=O)[C@@H](C)CC`, the Ki is 0.018 nM in assay [1]; over 10000 nM in assay [2]; 0.047 nM in assay [3]; 0.056 nM in assay [5]; 3220 nM in assay [7]. Also, the IC50 in assay [4] turned out to be 4210 nM; in assay [6] it was 0.082 nM.

As for `CC(C)[C@H](NC(=O)[C@H](CC(=O)O)NC(=O)[C@H](Cc1ccccc1)NC(=O)[C@H](C)NC(=O)[C@@H](N)Cc1ccc(O)cc1)C(=O)N[C@H](C(=O)NCC(N)=O)C(C)C`, the IC50 in assay [4] was over 3000 nM; in assay [6] it was 0.32 nM.

`CC[C@H](C)[C@H](NC(=O)[C@H](CCC(=O)O)NC(=O)[C@]1(NC(=O)[C@@H](C)NC(=O)[C@@H](N)Cc2ccc(O)cc2)CCc2ccccc2C1)C(=O)N[C@H](C(=O)NCC(N)=O)[C@@H](C)CC`: the Ki was 0.38 nM in assay [1]; over 10000 nM in assay [2]; 0.515 nM in assay [3]; 0.035 nM in assay [5]; 731 nM in assay [7]. The half-inhibitory concentration (IC50) in assay [4] came to 19600 nM; in assay [6], 0.09 nM.

With `CC[C@H](C)[C@H](NC(=O)[C@H](CCC(=O)O)NC(=O)[C@H](Cc1ccccc1)NC(=O)[C@@H](C)NC(=O)[C@@H](N)Cc1ccc(O)cc1)C(=O)N[C@H](C(=O)NCC(N)=O)[C@@H](C)CC`, the Ki is over 10000 nM in assay [2] and 3190 nM in assay [7]. Further, the figures for the IC50 in assay [4] and in assay [6] were 67200 nM and 0.5 nM, respectively.
